Screening results: PubChem BioAssay, several laboratories
MEKK3 PB1 HTS = modulators of MEKK3-MEK5 PB1 binding, primary screen, biochemical, wildtype MEKK3, multiplex bead flow cytometry, Alexa488-MEK5; Mitogen-activated protein kinase kinase kinase 3 (Homo sapiens), Q99759; 290,000 tested, 1.4% active; binding response (% of control), % at 10 µM; bead-based flow cytometry, Alexa488-MEK5 binding to MEKK3; actives lie on both sides; 0 = blocked by unlabeled MEK5, 100 = vehicle;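 active = binding response more than 3 SD above or below the average of its plate-row segment, actives on both sides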;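 also: Alexa488 bead fluorescence after subtracting the streptavidin-only scavenger bead signal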
Target sequence (Q99759 whole entry, looked up): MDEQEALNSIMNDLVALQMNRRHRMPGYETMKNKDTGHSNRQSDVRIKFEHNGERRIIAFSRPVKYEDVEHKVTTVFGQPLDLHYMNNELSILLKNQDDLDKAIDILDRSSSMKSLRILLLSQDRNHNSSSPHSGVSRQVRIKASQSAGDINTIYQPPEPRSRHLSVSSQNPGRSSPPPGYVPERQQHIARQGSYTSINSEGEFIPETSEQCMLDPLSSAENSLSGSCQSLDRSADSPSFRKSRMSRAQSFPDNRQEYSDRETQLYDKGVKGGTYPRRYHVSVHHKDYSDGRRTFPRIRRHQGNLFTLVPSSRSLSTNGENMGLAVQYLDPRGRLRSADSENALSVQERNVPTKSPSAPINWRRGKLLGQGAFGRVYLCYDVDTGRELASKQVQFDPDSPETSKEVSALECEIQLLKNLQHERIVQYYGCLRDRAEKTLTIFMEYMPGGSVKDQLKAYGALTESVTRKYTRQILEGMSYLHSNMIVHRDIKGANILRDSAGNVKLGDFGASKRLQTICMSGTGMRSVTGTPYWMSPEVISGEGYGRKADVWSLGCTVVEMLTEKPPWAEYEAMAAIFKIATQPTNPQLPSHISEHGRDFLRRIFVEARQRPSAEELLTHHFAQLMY
MEKK2mut PB1 HTS = MEK5 binding signal on mutant MEKK2 PB1, primary screen, biochemical, multiplex bead flow cytometry, Alexa488-MEK5. AID 1530, 2009. Alexa488-MEK5 binding to MEKK2 mutant. percent response, % at 10 µM. 290,000 tested, 0.35% active; in the data active = percent response above about 24%, passing the limit was not always enough
MEKK2 WT-MEK5 = modulators of MEK5 binding to wildtype MEKK2, primary screen, biochemical, multiplex bead flow cytometry, Alexa488-MEK5; Mitogen-activated protein kinase kinase kinase 2 (Homo sapiens), Q9Y2U5; Alexa488-MEK5 binding to MEKK2 WT; actives lie on both sides; binding response (% of control), % at 10 µM; 290,000 tested, 1.1% active; AID 1531, 2009; in the data active = binding response below about 67% or above about 130%
IMP-1 inh = IMP-1 metallo-beta-lactamase inhibitors, primary screen, biochemical, epi-absorbance readout, Pseudomonas aeruginosa enzyme; metallo-beta-lactamase IMP-1 (Pseudomonas aeruginosa); purified IMP-1, nitrocefin hydrolysis, epi-absorbance fluorescence; inhibition, % at 5.6 µM; 290,000 tested, 0.45% active; AID 1556, 2009;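 active = inhibition above the mean plus 3 SD of all compounds in the same screening run, cut at about 4.5% in these data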;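 also: 0% = IMP-1 with DMSO and 100% = DMSO wells lacking enzyme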
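Assay system: purified recombinant IMP-1 beta-lactamase. Input: IMP-1 0.2 nM before substrate addition. Buffer or medium: Zinc- and detergent-supplemented HEPES buffer, pH 7.1. Schedule: 25 °C, 15 min preincubation, 25 min reaction. Signal: Epi-absorbance fluorescence, 480 nm excitation, 530 nm emission. Evaluation: percent inhibition from optical density relative to buffer-blank wells.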
VIM-2 inhibitor = VIM-2 metallo-beta-lactamase inhibitors, primary screen, biochemical, epi-absorbance readout, Pseudomonas aeruginosa enzyme | purified VIM-2, nitrocefin hydrolysis, epi-absorbance fluorescence | inhibition, % at 5.6 µM | 290,000 tested, 0.89% active;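 active = inhibition above the mean of all tested compounds plus 3 SD, cutoff set per screening run, cut at about 7.5% in these data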;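 also: red hydrolysis product quenches plate fluorescence so inhibitors raise well fluorescence; 0% = enzyme with DMSO and 100% = DMSO without enzyme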
MEKK2wt confirm = modulators of MEK5 binding to wildtype MEKK2, confirmation, biochemical, single concentration, multiplex bead flow cytometry | shares compounds with MEKK3 PB1 HTS | binding response (% of control), % at 10 µM | Alexa488-MEK5 binding to MEKK2 WT; actives lie on both sides | 5,900 tested, 2.4% active; in the data active = binding response below about 16% or above about 210%; inactive = in between
MEKK2mut-MEK5 = mutant MEKK2 PB1-MEK5 binding signal retest – biochemical, single concentration, multiplex bead flow cytometry, confirmation; shares compounds with MEKK3 PB1 HTS; Alexa488-MEK5 binding to MEKK2 mutant; percent response, % at 10 µM; 5,900 tested, 2% active; in the data active = percent response mostly above about 71%, no sharp cut-off; inactive = mostly below about 38%;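 also: higher means compound restores mutant binding toward wildtype level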
MEKK3 confirm = MEKK3 wild-type PB1 binding to MEK5, inhibitors, confirmation, biochemical, bead multiplex flow cytometry, single concentration, wildtype. Alexa488-MEK5 binding to MEKK3; stronger effect = lower value. 5,900 tested, 1.8% active. binding response (% of control), % at 10 µM. shares compounds with MEKK3 PB1 HTS;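 active = binding response below 72% of control, or above a set upper limit, though filed actives all read lower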;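 also: 100% = DMSO only wells and 0% = binding blocked by excess unlabeled MEK5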
* hit, by the source's call; . = no result shown; [ ] = remark or other dose. The list is not random: actives were taken first. Their share in the collection is about 3.4%.

SMILES	MEKK3 PB1 HTS	MEKK2mut PB1 HTS	MEKK2 WT-MEK5	IMP-1 inh	VIM-2 inhibitor	MEKK2wt confirm	MEKK2mut-MEK5	MEKK3 confirm
O=S(=O)(/C=C/c1ccccc1)c1ccccc1	126*	4	99	-1	-2	101	3	102
COc1ccc(NC(=O)c2cc(=O)[nH]c3ccccc23)cc1	100	1	105	1	0	.	.	.
Cc1c(CC(=O)O)c(=O)oc2c(C)c(OCc3ccc(F)cc3F)ccc12	109	11	110	-1	-1	.	.	.
O=C(NC1CC2CCC(C1)N2Cc1nnnn1Cc1ccco1)NC12CC3CC(CC(C3)C1)C2 (stereo not drawn)	108	2	110	0	0	.	.	.
COC(=O)Cn1c(=NC(=O)c2ccc(OC)c(OC)c2)sc2cc(OC)ccc21	106	-2	101	-4	0	.	.	.
OCCNc1nc(Nc2ccc(Br)cc2)nc2ccccc12	108	28	146*	-2	1	132	36	104
COc1ccc(C2CC(c3cccs3)=NN2C(=O)CSc2nc3ccccc3s2)cc1 (stereo not drawn)	130*	-1	99	-3	-3	93	-6	99
COc1cccc(-c2noc(C(C)n3nc(C)c([N+](=O)[O-])c3C)n2)c1 (stereo not drawn)	106	4	101	-2	-1	.	.	.
Cc1cc(C)cc(Oc2ccc(NC(=O)C3CC=CCC3C(=O)O)cc2)c1 (stereo not drawn)	75*[inhibitor]	-4	87	0	0	102	-3	101
CCC(C)NC(=O)C1c2ccccc2C(=O)N1Cc1cc(OC)ccc1OC (stereo not drawn)	102	0	100	0	-1	.	.	.
CN1C(=O)C(CC(=O)N2CCN(C(c3ccccc3)c3ccccc3)CC2)N(C)C1=O (stereo not drawn)	1.0*[inhibitor]	-17	1.0*[inhibitor]	-2	-2	105	2	102
CCCCn1c(=NC(=O)c2cccnc2)c(C#N)cc2c(=O)n3cccc(C)c3nc21	.	.	.	-3	-1	.	.	.
Cc1oc(-c2cccc(Cl)c2)nc1CN1CCC(C(=O)N2CCN(c3ccccc3F)CC2)CC1	106	25	140*	-3	-5	141	28	109
COc1ccc2cc3c(N)nn(C(=O)c4ccccc4[N+](=O)[O-])c3nc2c1	72*[inhibitor]	-1	98	-2	-3	95	-3	97
CCCOc1ccc(C2C(C(=O)c3ccc(C)o3)=C(O)C(=O)N2CCN2CCOCC2)cc1OC (stereo not drawn)	0.0*[inhibitor]	-16	0.0*[inhibitor]	-3	-1	100	-3	103
CC(C)C(=O)O/N=C1\CCS(=O)(=O)c2sccc21	98	0	98	-1	-2	.	.	.
COc1ccc(N/C=C\C(=O)c2ccc3c(c2)OCO3)cc1	1.0*[inhibitor]	-9	-1.0*[inhibitor]	-6	-4	99	0	106
COc1cc(C(=O)OCC(=O)N2CCCC2)cc(OC)c1OC	103	8	103	-1	-1	.	.	.
O=C(CSc1ncnc2ccccc12)c1cccs1	63*[inhibitor]	-4	80	-3	3	103	1	100
Cc1ccc(NC(=O)C(=O)N2CCCC2)cc1Cl	103	3	102	-5	-4	.	.	.
CCN(CC)CCOC(=O)c1ccc(NC(=O)c2cn(-c3ccccc3)nc2-c2cccs2)cc1	120	8	153*	-3	-3	250*	92*	114
O=C(Nc1nc(-c2ccccn2)cs1)c1cc(Cl)ccc1[N+](=O)[O-]	100	-3	96	-4	-2	.	.	.
N#CCc1nc2c3c4c(sc3ncn2n1)CCCC4	.	.	.	-4	6	.	.	.
COc1ccccc1NC(=O)c1ccc(SCC(=O)NCc2ccccc2Cl)c([N+](=O)[O-])c1	133*	0	103	-1	-1	95	0	103
CCOc1ccc2nc3cc(NCc4ccc(OC)cc4)ccc3c(N)c2c1	82*[inhibitor]	139*	163*	-1	-1	220*	170*	98
SMILES	MEKK3 PB1 HTS	MEKK2mut PB1 HTS	MEKK2 WT-MEK5	IMP-1 inh	VIM-2 inhibitor	MEKK2wt confirm	MEKK2mut-MEK5	MEKK3 confirm
COc1ccc(OCCC(=O)N2CCN(C)CC2)cc1	114	25*	113	-4	0	103	0	102
CC1CCCCC1N=CC1=C(O)CC(C)(C)CC1=O (stereo not drawn)	99	2	97	-3	-4	.	.	.
CN(CCc1ccccc1)C(=O)c1cc(COc2ccc(F)cc2Cl)on1	101	2	106	-1	-2	.	.	.
CCOc1ccccc1CN1CCC(n2nccc2NC(=O)CCCc2ccccc2)CC1	101	14	131	-1	-2	.	.	.
CCOc1ccc(N/C=C/C(=O)c2ccc(OC)cc2)cc1	99	1	102	1	0	.	.	.
O=C(Cc1csc(Nc2nc(=S)[nH]c3ccccc23)n1)NCCCN1CCN(c2ccccc2F)CC1	110	-2	147*	-3	-2	153	31	102
Cc1oc(-c2ccccc2Cl)nc1CSc1nc2c(c(=O)[nH]1)CCC2	75*[inhibitor]	-8	81	-1	1	97	-3	100
COc1cccc(NC(=S)N2CCN(c3ccc([N+](=O)[O-])cc3)CC2)c1	60*[inhibitor]	-16	60*[inhibitor]	-2	-2	99	-2	100
Nc1nc2c(F)cccc2s1	133*	0	102	-4	0	102	1	99
CCOC(=O)C(CCCOc1ccccc1)C(=O)OCC	43*[inhibitor]	-35	65	-5	2	96	-5	101
CCS(=O)(=O)Nc1cccc(C2=NN(S(=O)(=O)c3ccc(F)cc3)C(c3cccs3)C2)c1 (stereo not drawn)	103	2	101	-3	-2	.	.	.
COc1cc(OC)c2ccc(=O)oc2c1C(CCN1CCCC(C)C1)c1ccc2c(c1)OCO2 (stereo not drawn)	94	5	102	.	.	.	.	.
